Measured values reported in ChEMBL document CHEMBL1125872, “Antiulcer agents. 5. Inhibition of gastric H+/K(+)-ATPase by substituted imidazo[1,2-a]pyridines and related analogues and its implication in modeling the high affinity potassium ion binding site of the gastric proton pump enzyme” (J Med Chem, 1991).

Tests used:
[1] = pKa value of the compound.; type: physicochemical
[2] = Compound was evaluated for the ability to inhibit purified H+/K+ -ATPase at pH 7.4, by using gastric membrane vesicles prepared from hog stomach.; type: functional, tissue-based, Sus scrofa
In short: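 Lyophilized, K+-permeable hog gastric membrane vesicles (10 μg) preincubated with inhibitor 30 min at 37 °C in 2 mM Pipes-Tris pH 7.4 with 10 mM KCl. Reaction started with 2 mM ATP/2 mM MgCl2. Read-out is inorganic phosphate release. K+-stimulated activity = total minus basal Mg2+ activity. Inhibitors added from methanol, final 1%. IC50 = 50% inhibition.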

[3] = Compound was evaluated for the ability to inhibit H+/K+ -ATPase formation in rabbit gastric glands.; type: functional, tissue-based, Oryctolagus cuniculus, Stomach
In short: (§1)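 Isolated rabbit gastric glands (collagenase-digested corpus mucosa, 37 °C ~1 h, rinsed, in respiratory medium pH 7.4). 10 mg wet weight glands incubated in RM with 0.05 μCi [14C]aminopyrine, stimulated with 10^-4 M histamine, 37 °C, 1 h shaking. Acid formation read as aminopyrine uptake. Inhibitors diluted in methanol, final 1%. IC50 = 50% inhibition.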

[4] = Inhibitory activity against histamine-stimulated gastric acid secretion in adult mengrel dogs, with surgically prepared Heidenhain pouches after peroral administration; type: functional; settings: Canis lupus familiaris, Stomach, po
In short: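 Heidenhain pouch mongrel dogs under histamine-stimulated acid secretion, oral dosing 2-8 mg/kg. Reduction in acid output taken relative to the untreated control value in the same dog. ED50 by linear regression, with 95% confidence limits.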

[5] = Inhibitory activity against histamine-stimulated gastric acid secretion in adult mengrel dogs, with surgically prepared Heidenhain pouches after intravenous administration; type: functional; settings: Canis lupus familiaris, Stomach
In short: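 Adult mongrel dogs with surgically prepared Heidenhain pouches, acid secretion stimulated by histamine. Intravenous dosing, 0.1-5 mg/kg. Acid output reduction measured against the non-drug control in the same animal. ED50 from linear regression, with 95% confidence limits.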

[6] = organism: Sus scrofa; assay: The percent of compound protonated at pH 7.4 in purified H+/K+ -ATPase from hog stomach.
[7] = Compound was evaluated for the ability to inhibitH+/K+ -ATPase formation in rabbit gastric glands.; type: functional, tissue-based, Oryctolagus cuniculus, Stomach; in short: as §1
[8] = organism: Oryctolagus cuniculus; assay: The percent of compound protonated at pH 7.4.; type: functional

Row | pKa [1] | IC50 [2] [uM l-1] | IC50 [3] [uM l-1] | Protonated [6] [%] | IC50 [7] [uM l-1] | Structure (SMILES) | ED50 [4] [mg/kg] | ED50 [5] [mg/kg] | Protonated [8] [%]
1 | 6 | 2 | 0.13 | 3.83 | – | Cc1nc2c(CCc3ccccc3)cccn2c1CC#N | > 4.4 | 0.1 | –
2 | 5.5 | – | – | – | – | Cc1nc2c(OCc3ccccc3)cccn2c1CC#N | – | – | –
3 | 6 | 0.092 | 0.064 | 3.83 | – | Cc1nc2c3c(ccn2c1CC#N)CCC(c1ccccc1)O3 (racemic) | – | – | –
4 | 5.67 | 13.7 | 0.4 | 1.83 | – | Cc1ccn2c(CC#N)c(C)nc2c1OCc1ccccc1 | – | – | –
5 | 6.75 | 8.6 | 14.1 | 18.3 | – | Cc1nc2c(/C=C/Cc3ccccc3)cccn2c1N | – | – | –
6 | 6 | 206 | 442 | 3.83 | – | Cc1nc2c(C/C=C/c3ccccc3)cccn2c1CC#N | – | – | –
7 | 7.3 | 2.1 | 1.46 | 44.3 | – | Cc1nc2c(CCc3ccccc3)cccn2c1N | – | – | –
8 | 7.2 | 1.68 | – | – | 0.99 | Cc1nc2c(/C=C/c3ccccc3)cccn2c1C | 4.8 | 0.7 | 38.7
9 | 5.7 | 14 | 3.8 | 1.96 | – | Cc1nc2c(/C=C/Cc3ccccc3)cccn2c1CC#N | – | – | –
10 | 7.2 | 28.4 | – | – | 17.5 | Cc1nc2c(/C=C\c3ccccc3)cccn2c1C | – | – | 38.7
11 | 4.6 | 178 | 8.08 | 0.158 | – | Cc1nc2c(OCc3ccccc3)nccn2c1N | – | – | –
12 | 6.81 | 0.89 | 0.31 | 20.4 | – | Cc1nc2c(OCc3ccccc3)cccn2c1N | – | – | –
